The values that follow come from ChEMBL document CHEMBL1149106, “Design, synthesis, and evaluation of aza-peptide epoxides as selective and potent inhibitors of caspases-1, -3, -6, and -8” (J Med Chem, 2004).

Molecules are shown by their SMILES. Activity calls are given as the source filed them. No cut-off for these calls is given here.

Test [1] addresses Human immunodeficiency virus type 1 protease (Human immunodeficiency virus 1) (UniProt Q72874). Briefly: Tested for inhibition of HIV-1 protease by the compound; NI = No Inhibition.
For a further test, the target named is T1, Caspase-1 (Homo sapiens) (UniProt P29466).
T1 sequence (whole entry): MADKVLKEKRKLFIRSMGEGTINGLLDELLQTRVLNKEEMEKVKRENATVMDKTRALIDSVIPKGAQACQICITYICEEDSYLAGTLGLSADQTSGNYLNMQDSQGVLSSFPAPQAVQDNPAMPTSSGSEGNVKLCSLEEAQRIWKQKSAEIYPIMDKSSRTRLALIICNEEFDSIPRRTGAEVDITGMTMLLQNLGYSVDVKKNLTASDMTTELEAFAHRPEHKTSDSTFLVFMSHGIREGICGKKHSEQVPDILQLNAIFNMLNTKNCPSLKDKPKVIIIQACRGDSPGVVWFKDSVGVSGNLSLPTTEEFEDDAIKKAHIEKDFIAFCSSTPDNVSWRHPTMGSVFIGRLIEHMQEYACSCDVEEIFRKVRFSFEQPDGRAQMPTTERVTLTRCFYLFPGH
As to the kind of experiment: Second-order inhibition rate of caspase-1 was determined by progress curve method. The essentials:
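Caspase-1 assay buffer: 100 mM HEPES, 0.5 mM EDTA, 20% (v/v) glycerol, 5 mM DTT, pH 7.5. Substrate: Ac-YVAD-AMC.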

The target in test [2] is Cathepsin D (Homo sapiens) (UniProt P07339). Briefly: Tested for inhibition of human cathepsin D by the compound; NI = No Inhibition.
Cathepsin D (Homo sapiens), sequence (P07339 65-162 limits assumed): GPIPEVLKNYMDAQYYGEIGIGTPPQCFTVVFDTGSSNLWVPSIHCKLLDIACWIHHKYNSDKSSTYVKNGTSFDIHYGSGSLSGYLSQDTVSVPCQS
Cathepsin D (Homo sapiens), sequence (P07339 169-412 limits assumed): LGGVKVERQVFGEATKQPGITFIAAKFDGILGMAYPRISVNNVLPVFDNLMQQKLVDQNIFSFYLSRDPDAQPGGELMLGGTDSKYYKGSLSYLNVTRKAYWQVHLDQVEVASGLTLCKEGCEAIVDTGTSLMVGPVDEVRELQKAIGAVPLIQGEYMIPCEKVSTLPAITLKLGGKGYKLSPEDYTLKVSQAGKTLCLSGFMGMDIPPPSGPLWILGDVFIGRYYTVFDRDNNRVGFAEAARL
For a further test, the target named is T2, Caspase-3 (Homo sapiens) (UniProt P42574).
T2 sequence (whole entry): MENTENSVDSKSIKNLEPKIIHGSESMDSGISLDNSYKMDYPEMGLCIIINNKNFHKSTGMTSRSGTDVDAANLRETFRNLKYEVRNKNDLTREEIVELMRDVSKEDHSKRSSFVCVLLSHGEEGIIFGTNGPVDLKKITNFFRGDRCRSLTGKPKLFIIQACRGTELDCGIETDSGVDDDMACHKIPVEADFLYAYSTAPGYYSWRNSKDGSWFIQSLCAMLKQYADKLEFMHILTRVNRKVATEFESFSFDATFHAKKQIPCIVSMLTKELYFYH
As to the kind of experiment: Second-order inhibition rate of caspase-3 was determined by progress curve method. The method in brief: (§1)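 Caspases-3, -6 and -8 were assayed in 50 mM HEPES, 100 mM NaCl, 0.1% (w/v) CHAPS, 10% (w/v) sucrose and 10 mM DTT, pH 7.4. Substrate: Cbz-DEVD-AFC or Cbz-DEVD-AMC.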

For test [3], the target named is Plasmepsin II (Plasmodium falciparum) (UniProt P46925). Briefly: Inhibition of plasmepsin-2 from Plasmodium falciparum; NI = No Inhibition.
Plasmepsin II (Plasmodium falciparum), sequence (P46925 125-453 limits assumed): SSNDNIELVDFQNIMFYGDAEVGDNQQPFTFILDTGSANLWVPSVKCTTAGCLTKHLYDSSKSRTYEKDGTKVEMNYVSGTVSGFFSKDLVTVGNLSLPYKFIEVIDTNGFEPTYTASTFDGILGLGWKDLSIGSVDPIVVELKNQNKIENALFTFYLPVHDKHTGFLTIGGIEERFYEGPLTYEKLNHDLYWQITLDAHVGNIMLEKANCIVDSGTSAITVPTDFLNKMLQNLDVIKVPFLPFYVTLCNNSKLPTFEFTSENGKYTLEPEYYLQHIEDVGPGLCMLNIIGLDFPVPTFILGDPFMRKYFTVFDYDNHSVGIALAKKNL
The subject of test [4] is Cathepsin B. Briefly: Tested for inhibition of cathepsin B by the compound; NI = No Inhibition.
The target of another test is Caspase-8 (Homo sapiens) (UniProt Q14790). As to the kind of experiment: Second-order inhibition rate of caspase-8 was determined by progress curve method. The essentials:
as §1

In test [5] the target is Granzyme B (Homo sapiens) (UniProt P10144). Briefly: Tested for inhibition of granzyme B by the compound.
Granzyme B (Homo sapiens), sequence (P10144 whole entry): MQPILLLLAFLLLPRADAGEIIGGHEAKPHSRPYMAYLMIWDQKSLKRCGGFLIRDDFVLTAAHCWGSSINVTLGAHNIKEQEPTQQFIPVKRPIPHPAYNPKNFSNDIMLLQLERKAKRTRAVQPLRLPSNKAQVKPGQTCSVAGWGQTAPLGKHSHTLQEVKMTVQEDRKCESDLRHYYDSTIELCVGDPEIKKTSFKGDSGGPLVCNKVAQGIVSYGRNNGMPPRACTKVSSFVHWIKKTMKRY
The target in a further test is T3, Caspase-6 (Homo sapiens) (UniProt P55212).
T3 sequence (whole entry): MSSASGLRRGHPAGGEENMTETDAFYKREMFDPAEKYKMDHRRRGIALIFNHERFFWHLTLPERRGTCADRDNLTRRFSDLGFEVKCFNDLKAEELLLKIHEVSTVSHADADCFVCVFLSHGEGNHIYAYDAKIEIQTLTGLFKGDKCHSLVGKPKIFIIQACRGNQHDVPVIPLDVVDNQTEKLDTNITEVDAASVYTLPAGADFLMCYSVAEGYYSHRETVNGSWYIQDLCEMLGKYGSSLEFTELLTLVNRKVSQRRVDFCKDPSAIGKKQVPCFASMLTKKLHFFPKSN
As to the kind of experiment: Second-order inhibition rate of caspase-6 was determined by progress curve method. The method in brief: as §1

The target in the next test is Pepsin A (Sus scrofa) (UniProt P00791). As to the kind of experiment: Tested for inhibition of porcine pepsin by the compound; NI = No Inhibition.
Pepsin A (Sus scrofa), sequence (P00791 60-385 limits assumed): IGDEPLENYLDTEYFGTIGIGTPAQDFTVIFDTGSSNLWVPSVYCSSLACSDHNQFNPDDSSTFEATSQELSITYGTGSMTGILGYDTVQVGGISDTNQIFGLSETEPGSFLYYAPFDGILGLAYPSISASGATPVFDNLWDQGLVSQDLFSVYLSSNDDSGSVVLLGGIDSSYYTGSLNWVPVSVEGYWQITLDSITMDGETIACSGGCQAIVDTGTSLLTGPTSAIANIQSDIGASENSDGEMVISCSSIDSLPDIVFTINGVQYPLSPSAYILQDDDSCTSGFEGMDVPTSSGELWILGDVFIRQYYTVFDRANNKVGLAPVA
For test [6], the target named is Cathepsin B (Homo sapiens) (UniProt P07858). Briefly: Tested for inhibition of cathepsin B by the compound; NI = No Inhibition.
For test [7] the target is unchanged. Briefly: Tested for inhibition of cathepsin B by the compound.
The target in test [8] is Human immunodeficiency virus type 1 protease (Human immunodeficiency virus 1) (UniProt Q72874). Briefly: Tested for inhibition of HIV-1 protease; NI = No Inhibition.
Test [9] can be described thus: Tested for inhibition of chymotrypsinogen by the compound; NI = No Inhibition.
Test [10] addresses T4, Papain (Carica papaya) (UniProt P00784).
T4 sequence (whole entry): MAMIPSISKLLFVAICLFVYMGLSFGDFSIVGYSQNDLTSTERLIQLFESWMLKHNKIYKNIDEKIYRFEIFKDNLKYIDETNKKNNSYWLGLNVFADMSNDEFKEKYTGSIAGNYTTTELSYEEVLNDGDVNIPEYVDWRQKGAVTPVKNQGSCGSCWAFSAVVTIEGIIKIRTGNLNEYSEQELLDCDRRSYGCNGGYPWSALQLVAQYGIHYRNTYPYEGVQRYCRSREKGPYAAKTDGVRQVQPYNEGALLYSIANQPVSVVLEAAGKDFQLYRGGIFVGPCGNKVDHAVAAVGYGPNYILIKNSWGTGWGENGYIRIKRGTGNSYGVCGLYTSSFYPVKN
As to the kind of experiment: Tested for inhibition of papain by the compound; NI = No Inhibition.

Test [11] can be described thus: Tested for inhibition of chymotrypsinogen by the compound; ND = Not determined.
The target in test [12] is T4, Papain (Carica papaya). Briefly: Tested for inhibition of papain by the compound.
The subject of test [13] is Cathepsin B. As to the kind of experiment: Tested for inhibition of cathepsin B by the compound.
The target in test [14] is Granzyme B (Homo sapiens) (UniProt P10144). As to the kind of experiment: Tested for inhibition of granzyme B by the compound; NI = No Inhibition.

Caspase-8 (Homo sapiens), sequence (Q14790 217-374 limits assumed): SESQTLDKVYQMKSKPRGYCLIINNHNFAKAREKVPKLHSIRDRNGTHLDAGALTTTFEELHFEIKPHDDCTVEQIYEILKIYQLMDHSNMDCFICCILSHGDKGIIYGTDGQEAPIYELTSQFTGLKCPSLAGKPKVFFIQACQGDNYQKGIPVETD
Caspase-8 (Homo sapiens), sequence (Q14790 385-479 limits assumed): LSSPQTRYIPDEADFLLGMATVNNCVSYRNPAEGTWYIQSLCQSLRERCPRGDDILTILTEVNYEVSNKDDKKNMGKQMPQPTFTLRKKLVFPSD

As for `CCOC(=O)[C@H]1O[C@@H]1C(=O)N(CC(=O)O)NC(=O)[C@@H](NC(=O)[C@H](CCC(=O)O)NC(=O)[C@@H](NC(=O)OCc1ccccc1)[C@@H](C)CC)[C@@H](C)O`, the “k obs / 1” value (in [1]; in test [2]; in test [3]; in the test on Cathepsin B [4]; at Pepsin A (Sus scrofa); in test [6]) was “inactive” throughout. Further, the k2 on Caspase-1 (Homo sapiens) was 12400 M⁻¹ s⁻¹; at Caspase-3 (Homo sapiens), 4080 M⁻¹ s⁻¹; at Caspase-8 (Homo sapiens) it was 52800 M⁻¹ s⁻¹; on Caspase-6 (Homo sapiens) it was 45800 M⁻¹ s⁻¹. Moreover, the k obs / 1 in test [5] was determined as 0.65 M⁻¹ s⁻¹.

`CC(C)[C@H](NC(=O)CCc1ccccc1)C(=O)N[C@@H](C)C(=O)NN(CC(=O)O)C(=O)[C@H]1O[C@@H]1C(=O)OCc1ccccc1` (stereo in doubt; 23d(S,S)): the “k obs / 1” value (in [1]; in test [2]; in test [3]; on Pepsin A (Sus scrofa)) was “inactive” throughout. For the same molecule, the k2 at Caspase-1 (Homo sapiens) came to 52100 M⁻¹ s⁻¹; at Caspase-3 (Homo sapiens), 1470 M⁻¹ s⁻¹; at Caspase-8 (Homo sapiens) it was 1560 M⁻¹ s⁻¹; at Caspase-6 (Homo sapiens), 165 M⁻¹ s⁻¹. Further, the results for the k obs / 1 in test [7] and in test [5] were less than 10 M⁻¹ s⁻¹ and less than 0.3 M⁻¹ s⁻¹, respectively.

Turning to `CCOC(=O)[C@H]1O[C@@H]1C(=O)N(CC(=O)O)NC(=O)[C@H](C)NC(=O)[C@@H](NC(=O)CCc1ccccc1)C(C)C`, the “k obs / 1” value (in [8]; in test [2]; in test [3]; at Pepsin A (Sus scrofa)) was “inactive” in each case. The k2 on Caspase-1 (Homo sapiens) is 32200 M⁻¹ s⁻¹; at Caspase-3 (Homo sapiens), 1040 M⁻¹ s⁻¹; on Caspase-8 (Homo sapiens), 1570 M⁻¹ s⁻¹; at Caspase-6 (Homo sapiens), 75 M⁻¹ s⁻¹.

On to `CCOC(=O)[C@@H]1O[C@H]1C(=O)N(CC(=O)O)NC(=O)[C@@H](NC(=O)C(CCC(=O)O)NC(=O)[C@H](CC(=O)O)NC(=O)OCc1ccccc1)C(C)C` (stereo not given in full), for which the “k obs / 1” value (in test [1]; in test [2]; in [3]; in the test with Cathepsin B [4]; in [9]; on Papain (Carica papaya) [10]) was “inactive” each time. The “k obs / 1” value (on Pepsin A (Sus scrofa); in test [6]) was “inactive” throughout. Also, the k2 at Caspase-1 (Homo sapiens) turned out to be 4320 M⁻¹ s⁻¹; at Caspase-3 (Homo sapiens), 464000 M⁻¹ s⁻¹; at Caspase-8 (Homo sapiens) it was 785 M⁻¹ s⁻¹; at Caspase-6 (Homo sapiens) it was 475 M⁻¹ s⁻¹. This molecule also gave a k obs / 1 in test [5] of less than 0.1 M⁻¹ s⁻¹.

As to `CCOC(=O)[C@H]1O[C@@H]1C(=O)N(CC(=O)O)NC(=O)[C@@H](NC(=O)[C@H](CCC(=O)O)NC(=O)OCc1ccccc1)C(C)C`, the k obs / 1 in test [11] came to 86 M⁻¹ s⁻¹. Also, the “k obs / 1” value (in test [1]; in [2]; in test [3]; at Pepsin A (Sus scrofa)) was “inactive” throughout. Further, the k2 at Caspase-1 (Homo sapiens) amounted to 58500 M⁻¹ s⁻¹; at Caspase-3 (Homo sapiens), 50500 M⁻¹ s⁻¹; on Caspase-8 (Homo sapiens), 195000 M⁻¹ s⁻¹; on Caspase-6 (Homo sapiens) it was 4180 M⁻¹ s⁻¹.

`CC(C)[C@H](NC(=O)CCc1ccccc1)C(=O)N[C@@H](C)C(=O)NN(CC(=O)O)C(=O)[C@H]1O[C@@H]1C(=O)OCc1ccccc1` (stereo in doubt): the k obs / 1 was less than 10 M⁻¹ s⁻¹ on Papain (Carica papaya) [12], “No inhibition” with Cathepsin B [13], less than 10 M⁻¹ s⁻¹ in test [7] and 21 M⁻¹ s⁻¹ in test [9]. The k2 is 18100 M⁻¹ s⁻¹ at Caspase-1 (Homo sapiens) and 680 M⁻¹ s⁻¹ at Caspase-3 (Homo sapiens).

`CCOC(=O)[C@H]1O[C@@H]1C(=O)N(CC(=O)O)NC(=O)[C@@H](NC(=O)C(CCC(=O)O)NC(=O)[C@H](CC(C)C)NC(=O)OCc1ccccc1)[C@@H](C)O` (stereo not given in full): the “k obs / 1” value (in test [1]; in test [2]; in [3]; in the test on Cathepsin B [4]; in test [14]; at Papain (Carica papaya) [10]) was “inactive” each time. For the same molecule, the “k obs / 1” value (on Pepsin A (Sus scrofa); in [6]) was “inactive” throughout. For the same molecule, the k2 on Caspase-1 (Homo sapiens) is 25700 M⁻¹ s⁻¹; at Caspase-3 (Homo sapiens) it was 3210 M⁻¹ s⁻¹; on Caspase-8 (Homo sapiens) it was 61200 M⁻¹ s⁻¹; at Caspase-6 (Homo sapiens), 8620 M⁻¹ s⁻¹. The k obs / 1 in [9] was found to be 36 M⁻¹ s⁻¹.
